Test results published in ChEMBL document CHEMBL4513216, “Probing the Open Global Health Chemical Diversity Library for Multistage-Active Starting Points for Next-Generation Antimalarials” (ACS Infect Dis, 2020).

Assay: Toxicity liver stage against HepG2, at 10uM
Assay type: cell-based
Parameters: test concentration 10 uM, cell line HepG2-A16-CD81EGFP
Conditions: human, HepG2-A16-CD81EGFP cells; read-out: INHIBITION
Summary of the method: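 Uninfected HepG2-A16-CD81EGFP cells, 3 × 10^3 per well, 1536-well, plated on prespotted compound at 10 μM final, parasite-free screening media added to match infected plates; puromycin 10 μM positive, DMSO 0.5% negative; run in parallel with 48 h PbLuc assay at 37 °C, 5% CO2; viability by CellTiter-Glo luminescence, normalized to controls.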

| Structure (SMILES) | cytotoxicity at 10 µM |
| --- | --- |
| CCN(CC)S(=O)(=O)c1ccc(C(=O)NC(C)(C#N)C2CC2)cc1 (configuration not stated) | -5.77% |
| O=C1N(Cc2ccccc2)C[C@H]2CN(Cc3ccccc3Cl)CCN12 | 2.23% |
| CCNC(=O)NC[C@H]1Cn2c(-c3ccccc3)cnc2CO1 | -2.12% |
| CC(C)N1CCOC[C@H]1c1nc(-c2ccncc2)c[nH]1 | 6.73% |
| CC1=C[C@@H](CN2CCCC2)[C@H](C(C)C)C[C@H]1Cc1nnc(C)o1 | 2.47% |
| COc1cc2nc(C)n(CC(=O)NCCCO)c(=O)c2cc1OC | -0.869% |
| COCCn1/c(=N\C(=O)CN(C)S(C)(=O)=O)sc2cccc(F)c21 | -11.5% |
| CCN(c1ccsc1C(=O)N1CCSCC1)S(=O)(=O)c1ccc(Cl)cc1 | 14.5% |
| N#Cc1ccc(C(=O)N2CC(c3nc(-c4ncccn4)no3)C2)cc1 | -0.713% |
| CCCc1nnsc1C(=O)NCC(O)c1ccc(SC)cc1 (configuration not stated) | 1.71% |
| CC(=O)N1CCC2(CC1)NC(=O)[C@H]1CN(Cc3cccnc3)C[C@H]12 | -1.77% |
| O=C(NC1CC1)N1CC[C@H]2[C@H]1CCN2c1ncccn1 | 3.08% |
| CC(=O)N1CCC2(CCCN(S(=O)(=O)c3ccc(F)cc3)C2)C1 (configuration not stated) | 2.26% |
| COC(=O)CCC(=O)N1CCc2nc(C(=O)N3CCOCC3)sc2CC1 | 15.3% |
| CC1N(CC2CC2)C(=O)COC12CCN(C(=O)c1cscn1)CC2 (configuration not stated) | -8.04% |
| COCC1CN(C(=O)[C@H]2CCCO2)Cc2nnn(CC3CC3)c21 (some centres not stated) | -1.59% |
| O=C(c1ccco1)N1CC[C@@H]2O[C@H](COCC3CCOCC3)CC[C@@H]21 | 6.8% |
| Cc1ccc(C(=O)N2CCC3(CC2)COCCN(S(C)(=O)=O)C3)cc1C | 3.27% |
| Cc1ccoc1C(=O)N1CC(C(=O)N2CCOCC2)C2(CCOCC2)C1 (configuration not stated) | -1.2% |
| Cc1ccsc1C(=O)N1CC(C(=O)N2CCCC2)C2(CCOCC2)C1 (configuration not stated) | 3.68% |
| CC(C)(C)n1ncc2c1NC(=O)CC2c1cccc(O)c1 (configuration not stated) | -6.36% |
| CNC(=O)[C@H]1CCS(=O)(=O)[C@@H]2CN(Cc3ccc(OC)cc3)C[C@H]12 | -10.3% |

| Structure (SMILES) | cytotoxicity at 10 µM |
| --- | --- |
| CNC(=O)C1CN(c2ccnc(C)n2)CCN1Cc1ccccc1 (configuration not stated) | 8.48% |
| CC(C)N1CCCC(Cc2nccnc2Cl)CC1 (configuration not stated) | -3.97% |
| CN(C)c1ncc(I)c(C2CCCCN2S(C)(=O)=O)n1 (configuration not stated) | 5.09% |
| CC(C)C(=O)N1CCC(C)(c2cc(O)[nH]n2)CC1 | -14.5% |
| NCCC(=O)N1CCC2(CC1)CN(C(=O)Cc1cccc(Cl)c1)CCO2 | 5.56% |
| CC(=O)N1CCN(c2ccccc2CNc2ccc(C)cn2)CC1 | 11.2% |
| Cc1ccc(C(CNC(=O)c2cc(=O)c3ccccc3[nH]2)N(C)C)cc1 (configuration not stated) | -14.6% |
| CC(NCc1ccnc(OC2CCC2)c1)c1cnn(C)c1 (configuration not stated) | 5.64% |
| COc1ncc(NCc2ccc(F)cc2)cc1C(N)=O | -0.976% |
| CN(C)c1nc2sc(C(=O)N3CCNC(=O)CC3)cc2s1 | -10.1% |
| Cc1cc(C)n(CC2CCN(CC(O)CN3CCOCC3)CC2)n1 (configuration not stated) | -7.35% |
| CCc1noc(C)c1C(=O)NCc1c(C)nn(CCOC)c1C | -9.35% |
| CCc1cnc(CN2CCCC(c3cc(C)[nH]n3)C2)o1 (configuration not stated) | 0.503% |
| O=C(c1ccc(-n2cc(Br)cn2)cc1)N1CCN(c2cnccn2)CC1 | 1.52% |
| O=C(NCc1ccc2c(c1)OCO2)c1ccc(N2CCCCCC2)nc1 | -6.78% |
| N#Cc1ccc(F)c(CSCCN2CCOCC2)c1 | -5.71% |
| Cn1cc(C(=O)NCc2ccc(N3CCNC(=O)C3)c(F)c2)cn1 | -2.97% |
| COc1ccc(OC)c(C(=O)N2CCC(Nc3cccnc3)CC2)c1 | -138% |
| CCOc1ccc(NC(=O)N2CCOC(C(N)=O)C2)cc1C (configuration not stated) | -140% |
| CNS(=O)(=O)CC1CCCN1C(=O)c1ccc(C)c(C)c1 (configuration not stated) | -6.93% |
| COCCCNC(=O)CN1CCC(c2ccccc2)C1 (configuration not stated) | 20.3% |
| CN(C)c1nccc(CNS(=O)(=O)c2ccc(F)c(Cl)c2)n1 | -140% |

| Structure (SMILES) | cytotoxicity at 10 µM |
| --- | --- |
| CC(C)CC(CO)NC(=O)NCc1csc(N(C)C)n1 (configuration not stated) | 6.07% |
| CCOC(=O)C1CSCCN1C(=O)c1ccc(-n2nc(C)cc2C)cc1 (configuration not stated) | -4.92% |
| CC(NC1CCN(CCS(C)(=O)=O)CC1)c1cnn(C(C)C)c1 (configuration not stated) | -0.132% |
| NCc1cccc(NC(=O)CCN2CCOCC2)c1 | -0.509% |
| CC(C)(NS(C)(=O)=O)c1nc(-c2cccc(Cl)c2)no1 | 2.31% |
| COc1ccc(CNC2CCN(CCc3ccncc3)CC2)cc1O | -10.5% |
| O=C(NS(=O)(=O)c1cc(Cl)sc1Cl)c1cccc2c1OCCO2 | 5.32% |
| Cc1nc(CCNC(=O)N2CCC(Cc3cnn(C)c3)C2)cs1 (configuration not stated) | -6.13% |
| Cc1cnn(CC2CCCCN2CC(=O)NCc2ccccn2)c1 (configuration not stated) | -6.16% |
| CCN1CCNC(=O)C12CCN(C(=O)c1ccccn1)CC2 | -0.514% |
| O=C(c1ccnnc1)N1CCN2C[C@H](OCc3ccccn3)C[C@H]2C1 | -77.2% |
| Cn1cccc1C(=O)N1CCc2onc(Cn3cccn3)c2C1 | -4.72% |
| CCS(=O)(=O)N1CCC2(CC1)CC(CC(=O)NC1CC1)c1ccccc12 (configuration not stated) | -1.72% |
| Cc1cccc2c(=O)n(C(C)Cc3cccnc3)cnc12 (configuration not stated) | -13.5% |
| CC(=O)c1cnc(NCCCN2CCOCC2)nc1C | -2.77% |
| CCC[C@@H]1CN(C(=O)Cc2sc(C)nc2C)C[C@H]1C(=O)O | -125% |
| Cc1cc(C(=O)N2C[C@@H](CN(C)CCN(C)C)[C@@H](CO)C2)nc(C)n1 | 7.01% |
| Cc1ncccc1Oc1ncnc(N2CCC3(CCCO3)CC2)c1C | -6.89% |
| CCNC(=O)[C@@H]1C[C@@H](NC(=O)c2cnc[nH]c2=O)CN1Cc1ccsc1 | -6.94% |
| Cc1ccnn1CCC(=O)N1CCN(C2CCc3ccccc3C2)CC1 (configuration not stated) | -118% |
| COCCn1cnnc1Cn1ccnc1-c1ccccc1C | -7.58% |
| COc1ncccc1C1CC(=O)NCc2nc3sccn3c21 (configuration not stated) | 3.86% |

| Structure (SMILES) | cytotoxicity at 10 µM |
| --- | --- |
| CCc1nc(CN(CCc2ccccc2)C2CCN(C)CC2)no1 | -0.355% |
| CCc1cc(C(=O)N2CC[C@@H](c3ccc4c(c3)OCO4)[C@H](O)C2)[nH]n1 | -3.87% |
| COc1ccc([C@@H]2C[C@H](NC(C)=O)C[C@H](Cc3ccccc3)O2)cn1 | 5.46% |
| CC(=O)c1cn(CC(=O)N2CCC3(CC2)OCCO3)c2ccccc12 | 0.436% |
| COc1ccc(C(=O)N2C[C@@H](C)[C@@](C)(O)C2)cc1N1CCOCC1 | 11.3% |
| Cc1cnccc1CN1C[C@@H](O)[C@H](Oc2ccccc2)C1 | 1.85% |
| CCCn1ccc(C(=O)N2CCOC(c3nc(-c4cccs4)no3)C2)n1 (configuration not stated) | 8.54% |
| Cc1ncsc1C(=O)NC1CCN(CCC(=O)Nc2ccccc2)CC1 | -1.39% |
| Cn1ncc2c(=O)[nH]c(CN3CCCC3Cc3ccc(F)cc3)nc21 (configuration not stated) | 0.301% |
| CC(NC(=O)NCC1(c2ccc(F)cc2)CCCC1)c1nncn1C (configuration not stated) | -6.27% |
| CCOc1ncccc1NC(=O)N1CCCN(C(=O)OC)CC1 | -9.86% |
| CCc1nc(C2CCCN2Cc2nnc(C3CC3)o2)no1 (configuration not stated) | -13.2% |
| CC(C)C(=O)NS(=O)(=O)c1ccc(C#N)cc1C(F)(F)F | -12.3% |
| Cc1cnn(CC2CCCN2Cc2nnc(C)o2)c1 (configuration not stated) | -11.2% |
| COc1ccccc1N1CCC(CNS(=O)(=O)c2cccc(C#N)c2)C1 (configuration not stated) | -4.13% |
| Cc1ncsc1C(=O)N(C)Cc1cccnc1 | -5.57% |
| CN1CCOC(CNC(=O)CCCOc2cccc(F)c2)C1 (configuration not stated) | -5.1% |
| Cc1nn(C)c(N(C)C)c1CNC1CCOc2ccccc21 (configuration not stated) | -9.66% |
| CS(=O)(=O)NCCCN1CCCC1c1cccc(Br)c1 (configuration not stated) | -2.51% |
| Cn1c(NCC(O)c2ccccc2F)c(C#N)c(=O)n(C)c1=O (configuration not stated) | -12.5% |
| CCN1CCN(C(=O)c2cccn2Cc2ccccc2)CC1 | -12.3% |
| Cc1cnc(CN2CCCC2c2noc(C3CC3)n2)cn1 (configuration not stated) | -13.5% |

| Structure (SMILES) | cytotoxicity at 10 µM |
| --- | --- |
| CSCC(=O)N1CCCCC1Cn1cc(C)cn1 (configuration not stated) | -8.24% |
| c1ncn(CC2CCCN(Cc3noc(C4CC4)n3)C2)n1 (configuration not stated) | 0.428% |
| Cc1cccc(OCC(=O)N2CCN(C3CCOC3=O)CC2)c1C (configuration not stated) | -15% |
| CC(Cn1cccn1)NC(=O)N1CCN(Cc2ccncc2)CC1 (configuration not stated) | -20.8% |
| Cc1cnn(C2CCCN(C(=O)COc3ccc(C(N)=O)cc3)C2)c1 (configuration not stated) | -0.0295% |
| CC(Cn1cccn1)NC(=O)NCc1cccs1 (configuration not stated) | -0.12% |
| CC(=O)N(Cc1ncc(C)o1)C1CCN(Cc2ccncc2Cl)C1 (configuration not stated) | 3.68% |
| Cn1cccc1C(=O)N1C[C@@H]2C[C@@H](c3nc(C4CC4)cs3)O[C@@H]2C1 | -113% |
| Cc1cccc(CN2C(=O)C[C@H]3[C@@H]2CCN3Cc2ccc(F)cc2)n1 | 2.2% |
| CCN1CCC2(CC1)CC(NCc1cccs1)c1ccccc1O2 (configuration not stated) | -11.6% |
| Cc1cccc(COCC2c3nnn(C)c3CCN2Cc2ccoc2)n1 (configuration not stated) | -142% |
| Cc1cccc(CN2Cc3[nH]nc(COCc4nccs4)c3C2)n1 | -7.12% |
| CNC(=O)[C@@H]1C[C@H]2CN(Cc3ccco3)C[C@H]2N1C | 7.76% |
| COCCNC(=O)[C@H]1CN(Cc2sccc2C)C[C@H]2OCC[C@@H]12 | 2.05% |
| COc1ccc(CN2C[C@@H]3CN(Cc4ccoc4)C[C@@H]3C2=O)cc1 | -8.37% |
| Cc1cccc(CN2CC[C@H]3CO[C@H](CNC(=O)N(C)C)[C@H]3C2)c1 | 1.47% |
| O=C(c1ccsc1)N1CCC2(CCN(Cc3ccccn3)C2=O)C1 (configuration not stated) | -147% |
| CSc1ccc(C(=O)N2C[C@@H]3CC[C@H]2CN(Cc2cccnc2)C3)cc1 | -7.38% |
| O=C(Cc1ccccn1)N1C[C@H]2CC[C@@H](C1)N(Cc1ccccc1)C2=O | -13% |
